Series [1] in a line: Cmax in BALB/c mouse at 50 mg/kg, po. Conditions: in vivo. The format is ADME, organism-based. Also on record: dose 50 mg/kg, route oral. The essentials: (§1)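 Female BALB/c mice (20-22 g), groups of 12, single oral 50 mg/kg dose formulated in 5% NMP/95% PEG400. Retro-orbital blood sampled at 0, 0.5, 1, 2, 4, 8 and 24 h postdose. Plasma obtained by centrifugation, precipitated with three volumes acetonitrile containing internal standard. Parent quantified by LC-MS-MS. AUC over 0–24 h.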

A short description of series [2]: Tmax in BALB/c mouse at 50 mg/kg, po. Conditions: in vivo. Also on record: dose 50 mg/kg, route oral. Type of series: ADME, organism-based. The essentials: as §1
In series [3] the test system is Vero. Description: Cytotoxicity against african green monkey Vero cells after 72 hrs. Conditions: Chlorocebus sabaeus. The format is cell-based. The essentials:
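Vero cells (CCL-81), 5 × 10^5 log-phase cells per well, exposed to geometric 3-fold dilutions in MEM with 10% FBS, 25 mM HEPES, 0.2% NaHCO3, 2 mM glutamine. DMSO ≤1% v/v final. Tested in duplicate at 37 °C, 5% CO2. Viability read after 72 h by CellTiter 96 aqueous (MTS) absorbance at 490 nm. IC50 from curve fitting.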

Series [4] in a line: Metabolic stability in mouse liver microsomes assessed as intrinsic clearance. The format is ADME, Microsome. The essentials:
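Intrinsic clearance scaled up from the in vitro half-life in mouse liver microsomes. Microsomes at 0.5 mg/mL, compound at 1 μM, 1.0 mM NADPH, pH 7.4 phosphate buffer, 37 °C, in triplicate. Parent depletion followed over 30 min by LC-MS-MS.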
On the technique in general: Microsomes from liver hold many membrane-bound enzymes, among them those of drug oxidation.

A short description of series [5]: Metabolic stability in mouse liver microsomes assessed as hepatic clearance. Type of series: ADME, Microsome. The essentials: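 Hepatic plasma clearance predicted from microsomal intrinsic clearance with the nonrestricted well-stirred liver model. Assumes protein binding is similar in blood and microsomes. Microsomal depletion run at 1 μM compound, 0.5 mg/mL mouse microsomes, 1.0 mM NADPH, 37 °C, in triplicate, measured by LC-MS-MS.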

Series [6] is described as follows: Selectivity index, ratio of IC50 for african green monkey Vero cells to MIC for Mycobacterium tuberculosis H37Rv ATCC 27294. Type of series: functional. The procedure, abridged:
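The ratio takes the Vero (CCL-81) IC50 as numerator. Cells were exposed to geometric 3-fold dilutions (12.8 mM DMSO stocks, final DMSO ≤1% v/v) in MEM with 10% FBS, 25 mM HEPES and 2 mM glutamine, in duplicate. Culture was 72 h at 37 °C, 5% CO2. Viability was read by CellTiter 96 aqueous absorbance at 490 nm, and IC50 came from curve fitting. The denominator is the H37Rv MABA MIC.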

Series [7] has as its system Mycobacterium tuberculosis. Description: Antimycobacterial activity against Mycobacterium tuberculosis H37Rv after 16 to 24 hrs by microplate alamar blue assay. The format is functional. The essentials:
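M. tuberculosis H37Rv (ATCC 27294), 1 × 10^5 cfu/mL inoculum, in 7H12 medium with two-fold compound dilutions at 128 to 0.5 μM final (12.8 mM DMSO stocks). Incubated aerobically at 37 °C for 7 days, then Tween 80 plus Alamar blue added for 16-24 h. Fluorescence read at ex 530/em 590 nm. MIC = lowest concentration giving ≥90% reduction versus bacteria-only controls; average of two measurements.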

Series [8] is described as follows: Metabolic stability in mouse liver microsomes assessed as half life. Type of series: ADME, Microsome. The essentials: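 Mixture prewarmed 5 min, then started with 1.0 mM NADPH. Quenched with acetonitrile plus internal standard at 0, 5, 10, 15, 20 and 30 min. Parent measured by LC-MS-MS. No-NADPH controls.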
A short description of series [9]: AUC in BALB/c mouse at 50 mg/kg, po. The format is ADME, organism-based. The conditions noted are these: plasma. Further details: dose 50 mg/kg, route oral. The procedure, abridged:
as §1

SMILES strings stand for the structures. Converted amounts (≈) assume the structure as drawn.

Broadly, the Cmax is the peak of the concentration-time curve. For orientation: Tmax means the time at which the peak concentration occurs. The term IC50 denotes the concentration that inhibits the measured activity by half. As usually defined, the CLint scaled is a measure of how fast metabolising enzymes remove a compound, apart from limits set by blood flow. One may read the MIC as the smallest concentration in the dilution series that meets the test's criterion for growth inhibition. The term half-life denotes the time in which the quantity being followed falls by half. For orientation: AUC means concentration integrated over time. `Cc1nonc1C(=O)NC1CCCc2c1cnn2-c1ccc(C(C)(C)C)cc1` (stereo not given) showed a Cmax in series [1] of 1.5 µM. Also, the time of peak concentration (Tmax) in series [2] was found to be 30 min. Moreover, the 50% inhibitory concentration (IC50) in series [3] was > 128 µM. Further, in [4], the CLint scaled worked out at 200 mL/min/kg. Further, in series [5], the CLhep predicted is 34 mL/min/kg. Further, the “Ratio IC50” value in series [6] was >75.3. This compound had a minimum inhibitory concentration (MIC) in series [7] of 1.7 µM (≈ 0.645 µg/mL). Moreover, the half-life in series [8] came to 27 min. The compound further showed an exposure (AUC) in series [9] of 3.6 µM·h.

For the compound `Cc1nonc1C(=O)Nc1cccc2c1cnn2-c1ccc(C(C)(C)C)cc1`, in series [7], the MIC is > 128 µM.

In series [7], `Cc1nonc1C(=O)NC1CCCc2c1cnn2-c1ccc(NC(=O)C(C)(C)C)cc1` (stereo not given) showed an MIC of 110 µM (≈ 46.5 µg/mL).

In series [7], `Cc1nonc1C(=O)NC1CCCc2c1cnn2-c1ccc(NC(=O)C(F)(F)F)cc1` (stereo not given) came in with an MIC of 128 µM (≈ 55.4 µg/mL).

Consider `COC(=O)c1ccc(C(=O)NC2CCCc3c2cnn3-c2ccc(C(C)(C)C)cc2)nc1` (stereo not given), for which inhibition of growth in series [7] (MIC) required 7.3 µM (≈ 3.16 µg/mL).

On to `CC(C)(C)c1ccc(-n2ncc3c2CCCC3NC(=O)c2ccno2)cc1` (stereo not given), for which the MIC in series [7] turned out to be 124 µM (≈ 45.2 µg/mL).

Compound `Cc1nonc1C(=O)NC1CCCc2c1cnn2-c1ccc(OC(F)(F)F)cc1` (stereo not given) came in with a Cmax in series [1] of 9.5 µM. In series [2], the time to peak (Tmax) came out at 30 min. Further, the concentration for half-maximal inhibition (IC50) in series [3] was > 128 µM. Further, the intrinsic clearance (CLint scaled) in series [4] was 54 mL/min/kg. Moreover, in [5], the CLhep predicted was 23 mL/min/kg. Besides, in series [6], the “Ratio IC50” value is >67.4. Moreover, 1.9 µM (≈ 0.774 µg/mL) was the least that counted as inhibitory in series [7] (MIC). Besides, the half-life in series [8] came out at 102 min. The same compound had an area under the curve (AUC) in series [9] of 53.5 µM·h.

On to `Cc1nc2cc(C(=O)NC3CCCc4c3cnn4-c3ccc(OC(F)(F)F)cc3)ccc2s1` (stereo not given), for which the MIC in [7] was > 128 µM.

With `Cc1nonc1C(=O)Nc1ccc(-n2ncc3c2CCCC3NC(=O)c2nonc2C)cc1` (stereo not given), the minimum inhibitory concentration (MIC) in series [7] is 44.9 µM (≈ 20.1 µg/mL).

As to `Cc1cc(C)cc(-n2ncc3c2CCCC3NC(=O)c2ccc3nonc3c2)c1` (stereo not given), in series [7], the MIC was > 128 µM.

For `CC(C)(C)c1ccc(-n2ncc3c2CCCC3NC(=O)c2cnccn2)cc1` (stereo not given), the minimal inhibitory concentration (MIC) in [7] stood at 57.7 µM (≈ 21.7 µg/mL).

For `Cc1nonc1C(=O)NC1CCCc2c1cnn2-c1ccc(F)cc1` (stereo not given), the MIC in series [7] is 30.7 µM (≈ 10.5 µg/mL).

Consider `Cc1nonc1C(=O)NC1CCCc2c1nnn2-c1ccc(C(C)(C)C)cc1` (stereo not given), for which the MIC in series [7] is 7.7 µM (≈ 2.93 µg/mL).

The compound `Cc1nonc1CNC1CCCc2c1cnn2-c1ccc(C(C)(C)C)cc1` (stereo not given) yielded a minimal inhibitory concentration (MIC) in [7] of 38.6 µM (≈ 14.1 µg/mL).

Regarding `COc1ccc(-n2ncc3c2CCCC3NC(=O)c2nonc2C)cc1` (stereo not given), in series [7], the MIC was > 128 µM.

`Cc1nonc1C(=O)NC1CCCc2c1cnn2-c1ccc(C(F)(F)F)cc1` (stereo not given): in series [3], the IC50 is > 128 µM. Besides, the “Ratio IC50” value in series [6] is reported as >67.4. In [7], the minimum inhibitory concentration (MIC) worked out at 1.9 µM (≈ 0.744 µg/mL).

For the compound `Cc1cc(C)cc(-n2ncc3c(NC(=O)c4nonc4C)cccc32)c1`, in series [7], 117 µM (≈ 40.6 µg/mL) was the least that counted as inhibitory (MIC).

Compound `CC(C)(C)c1ccc(-n2ncc3c2CCCC3NC(=O)c2ncccc2O)cc1` (stereo not given) yielded an MIC in series [7] of 26.9 µM (≈ 10.5 µg/mL).

`Cc1cc(C)cc(-n2ncc3c(NC(=O)c4ccc5c(c4)no[n+]5[O-])cccc32)c1` yielded an IC50 in [3] of 16.1 µM. Moreover, in series [6], the “Ratio IC50” value was found to be 23. Moreover, the MIC in series [7] stood at 0.7 µM (≈ 0.28 µg/mL).

Regarding `Cc1cc(C)cc(-n2ncc3c2CCCC3NC(=O)c2nonc2C)c1` (stereo not given), the MIC in [7] is > 128 µM.

Regarding `Cc1nocc1C(=O)NC1CCCc2c1cnn2-c1ccc(OC(F)(F)F)cc1` (stereo not given), inhibition of growth in series [7] (MIC) required 48.9 µM (≈ 19.9 µg/mL).

`CC(C)(C)c1ccc(-n2ncc3c2CCCC3NC(=O)c2ccc3c(c2)no[n+]3[O-])cc1` (stereo not given): the IC50 in [3] turned out to be 29 µM. Moreover, the “Ratio IC50” value in [6] was found to be 29. The compound also had a minimal inhibitory concentration (MIC) in series [7] of 1 µM (≈ 0.431 µg/mL).

Consider `Cc1nonc1C(=O)NC1CCCc2c1cnn2-c1ccc([N+](=O)[O-])cc1` (stereo not given), for which the MIC in [7] was > 128 µM.

Turning to `Cc1nonc1C(=O)NC1CCCc2c1cnn2-c1ccc(Br)cc1` (stereo not given), inhibition of growth in series [7] (MIC) required 64.6 µM (≈ 26 µg/mL).

On to `Cc1nonc1C(=O)NC1CCCc2c1cnn2-c1ccc(N)cc1` (stereo not given), for which the MIC in [7] was > 128 µM.

In [7], `CSCCC(=O)NC1CCCc2c1cnn2-c1ccc(OC(F)(F)F)cc1` (stereo not given) came in with a minimum inhibitory concentration (MIC) of 88.3 µM (≈ 35.3 µg/mL).

Compound `CC(C)(C)c1ccc(-n2ncc3c(NC(=O)c4ccc5c(c4)no[n+]5[O-])cccc32)cc1` showed an IC50 in series [3] of 1.8 µM. Besides, in [6], the “Ratio IC50” value turned out to be 4.5. In series [7], this compound yielded an MIC of 0.4 µM (≈ 0.171 µg/mL).

Take `Cc1nonc1C(=O)NC1CCCc2c1cnn2-c1ccc(C(F)(F)F)cn1` (stereo not given): the minimum inhibitory concentration (MIC) in [7] is > 128 µM.

On to `Cc1nonc1C(=O)NC1CCCc2c1cnn2-c1ccccc1C(F)(F)F` (stereo not given), for which, in series [7], the MIC was > 128 µM.

`Cc1cc(C)cc(-n2ncc3c2CCCC3NC(=O)c2ccc3c(c2)no[n+]3[O-])c1` (stereo not given): the lowest concentration to inhibit growth in series [7] (MIC) was 1.9 µM (≈ 0.767 µg/mL).

`Cc1nonc1C(=O)NC1CCCc2c1cnn2-c1cccc(C(F)(F)F)c1` (stereo not given) yielded an MIC in series [7] of 15.4 µM (≈ 6.03 µg/mL).

For `CSCC[C@H](N)C(=O)NC1CCCc2c1cnn2-c1ccc(C(C)(C)C)cc1` (stereo not given in full), in series [7], the MIC was found to be 4.8 µM (≈ 1.92 µg/mL).

For the compound `CC(C)(C)c1ccc(-n2ncc3c2CCCC3NC(=O)c2ccc3nonc3c2)cc1` (stereo not given), in series [7], the minimum inhibitory concentration (MIC) is > 128 µM.

In the case of `Cc1nonc1C(=O)NC1CCCc2c1cnn2-c1ccc(NC(C)C)cc1` (stereo not given), in series [7], the MIC is > 128 µM.

Consider `CO[C@H]1/C=C/O[C@@]2(C)Oc3c(C)c(O)c4c(O)c(c(/C=N/N5CCN(C)CC5)c(O)c4c3C2=O)NC(=O)/C(C)=C\C=C\[C@H](C)[C@H](O)[C@@H](C)[C@@H](O)[C@@H](C)[C@H](OC(C)=O)[C@@H]1C` [RIFAMPIN], for which the “Ratio IC50” value in series [6] turned out to be 2033. Also, it took 0.06 µM (≈ 0.0494 µg/mL) to inhibit growth in [7] (MIC).
